Experimental data as given in PubChem BioAssay AID822 (SRMLSC, 2007).
Activity calls are given as the source filed them.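 Rule for the calls: active = half-maximal effective dose for blocking growth of human endothelial cells at most 100 µM; inactive = the rest.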

What follows are compounds tested on HUVEC proliferation, viability ATP luminescence (assay: HUVEC proliferation inhibition, dose response, cell-based, ATP luminescence (AID 822);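 note: cells exposed to compound for 72 h before the ATP read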).
Outline: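 Assay system: HUVEC primary endothelial cells, low passage (≤12) / Input: 1250 cells per well / Compound dosing: dose series 0.039 to 20 µM, DMSO 0.2% / Timing: 72 h compound exposure at 37 °C / Measured by: CellTiter-Glo ATP luminescence / Read-out: percent viability relative to median untreated cell signal, EC50 via four-parameter fit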

**Q.** For `COc1cc(/C=C/c2ccc3cccc(OC)c3n2)c(OC(C)=O)c([N+](=O)[O-])c1`, which EC50 is on record?
**A.** Its EC50 is 6.27 µM.

**Q.** Which EC50 does the source give for `COc1cc2nc(NCCCN3CCN(C)CC3)n3nc(-c4ccccc4)nc3c2cc1OC` here?
**A.** Its EC50 is 10.5 µM.

**Q.** `CC1=C(SCCC#N)S/C(=C2\SC(C)=C(SCCC#N)S2)S1` was tested. Which EC50 did it give?
**A.** The EC50 was 9.1 µM.

**Q.** With `CCOC(=O)COc1ccc(S(=O)(=O)NCCC2=CCCCC2)cc1` as the compound, how does the EC50 read?
**A.** The EC50 was 11.9 µM.

**Q.** With `CC(C)CNC(=O)c1coc(=O)c(Br)c1` as the compound, how does the EC50 read?
**A.** Its EC50 is > 10 µM (inactive).

**Q.** Which EC50 does the source give for `CC(C)=CCC/C(C)=C/CCC(C)NCCN1CCNCC1` (configuration not stated) here?
**A.** The EC50 was 14.6 µM.

**Q.** For `CCC(CC)COC(=O)C(C#N)c1nc2ccccc2nc1N1CCN(CC)CC1` (configuration not stated), which EC50 is on record?
**A.** The EC50 was 10.2 µM.

**Q.** For `O=C(CSc1nnc(-c2ccccc2O)o1)Oc1ccc(OCc2ccccc2)cc1`, which EC50 is on record?
**A.** The EC50 was 10.1 µM.

**Q.** `Cc1ccc2c(c1)c1c(n2CC(O)Cn2c(C)nc3ccccc32)/C(=N\O)CCC1` (configuration not stated) was tested. Which EC50 did it give?
**A.** Its EC50 is 8.98 µM.

**Q.** How did the EC50 turn out when `COc1ccccc1N1C(=O)N(C(C)=O)C2C1Nc1ccccc1N2C` (configuration not stated) was run?
**A.** Its EC50 is 6.17 µM.

**Q.** With `O/N=C1\CC/C(=N\O)c2nn(-c3ccccc3Cl)nc21` as the compound, how does the EC50 read?
**A.** Its EC50 is > 10 µM (inactive).

**Q.** How did the EC50 turn out when `CCCOC(=O)c1ccc(Oc2c(-c3ccc(OC)cc3O)n[nH]c2C)cc1` was run?
**A.** The EC50 was 9.48 µM.

**Q.** Which EC50 does the source give for `Cc1ccc2c(c1)[nH]c1c(N3CCN(Cc4ccccc4)CC3)ncnc12` here?
**A.** The EC50 was 7.57 µM.

**Q.** With `NS(=O)(=O)c1ccc(N=Cc2c(O)n(C3CCCCC3)c(=O)n(C3CCCCC3)c2=O)cc1` as the compound, how does the EC50 read?
**A.** Its EC50 is 5 µM.

**Q.** For `Cc1ccc(NC(=O)c2cc(NC(=O)c3ccco3)ccc2N2CCCCC2)cc1`, which EC50 is on record?
**A.** Its EC50 is 17.9 µM.

**Q.** With `COc1ccc(-c2nnc(Nc3nc4c(OC)cccc4s3)o2)cc1` as the compound, how does the EC50 read?
**A.** Its EC50 is 4.41 µM.

**Q.** With `Cc1cccc2c1N(CCCOc1ccc(C(C)(C)C)cc1)C(=O)C2=O` as the compound, how does the EC50 read?
**A.** The EC50 was 9.1 µM.

**Q.** Which EC50 does the source give for `O=C1Nc2ccccc2/C1=C/C(=O)c1cccs1` here?
**A.** The EC50 was 7.52 µM.

**Q.** `O=C(Nc1cccc(-c2nc3ncccc3o2)c1)c1cc2ccccc2o1` was tested. Which EC50 did it give?
**A.** The EC50 was 14.1 µM.

**Q.** `CCC1(C)Cc2c(sc3[nH]c(=S)n(Cc4ccccc4)c(=O)c23)CO1` (configuration not stated) was tested. Which EC50 did it give?
**A.** The EC50 was 3.07 µM.

**Q.** `Cc1cc(NC(=O)CSc2nc3c(sc4ccccc43)c(=O)n2CCCN2CCOCC2)n[nH]1` was tested. Which EC50 did it give?
**A.** The EC50 was 18.2 µM.

**Q.** `Cc1ccc(C)n1NC(=O)c1ccccc1O` was tested. Which EC50 did it give?
**A.** The EC50 was > 10 µM (inactive).

**Q.** How did the EC50 turn out when `C=CCOC(=O)C1=C(C)NC(SCC(=O)Nc2ccc(C)c(Cl)c2)=C(C#N)C1c1ccco1` (configuration not stated) was run?
**A.** Its EC50 is 20.1 µM.

**Q.** How did the EC50 turn out when `O=C(COC(=O)c1cccnc1Nc1cccc(C(F)(F)F)c1)NCc1ccc2c(c1)OCO2` was run?
**A.** Its EC50 is 13.5 µM.

**Q.** Which EC50 does the source give for `Cc1cc(/C=N/n2cnnc2)c(C)n1-c1ccc(OCc2ccc(Cl)cc2Cl)cc1` here?
**A.** The EC50 was 4.39 µM.

**Q.** `COc1ccc(OC)c(CCNC(=O)Cn2sc3nc(C)cc(C)c3c2=O)c1` was tested. Which EC50 did it give?
**A.** Its EC50 is 12.1 µM.

**Q.** `COc1cc(-c2nnc(COc3ccc4cc(Br)ccc4c3)o2)cc(OC)c1OC` was tested. Which EC50 did it give?
**A.** The EC50 was 12.1 µM.

**Q.** For `CCCCc1ccc(Nc2nc(CCC)cc(=O)[nH]2)cc1`, which EC50 is on record?
**A.** Its EC50 is 9.15 µM.

**Q.** With `COC(=O)CS(=O)(=O)c1nnc([C@H](Cc2ccccc2)NC(=O)OC(C)(C)C)o1` as the compound, how does the EC50 read?
**A.** The EC50 was 8.85 µM.

**Q.** Which EC50 does the source give for `COc1ccc2nc3oc(C(=O)N4CCN(c5ccccc5F)CC4)cc3cc2c1` here?
**A.** The EC50 was 15.5 µM.

**Q.** With `Cc1nn(-c2ccc(Cl)cc2)c2sc(C(=O)N3CCN(c4ccccn4)CC3)cc12` as the compound, how does the EC50 read?
**A.** The EC50 was 19 µM.

**Q.** How did the EC50 turn out when `O=C(Nc1cccc(-c2nnc(-c3ccccc3)o2)c1)c1ccc(Br)o1` was run?
**A.** The EC50 was 9.92 µM.

**Q.** Which EC50 does the source give for `CC(C)c1ccc(C2C3CSCC=C3C(C#N)=C(N)C2(C#N)C#N)cc1` (configuration not stated) here?
**A.** The EC50 was 4.86 µM.

**Q.** Which EC50 does the source give for `CCN(CC)CC(=O)Nc1ccc(-c2nc3cc(NC(=O)CN(CC)CC)ccc3o2)cc1` here?
**A.** The EC50 was > 10 µM (inactive).

**Q.** Which EC50 does the source give for `COc1ccc2[nH]c(=O)c(CN(C3CCCCC3)C(c3nnnn3Cc3ccco3)C(C)C)cc2c1` (configuration not stated) here?
**A.** The EC50 was 8.72 µM.

**Q.** `Cc1ccc2[nH]c3c(N4CCN(Cc5ccccc5)CC4)ncnc3c2c1` was tested. Which EC50 did it give?
**A.** Its EC50 is 8.08 µM.

**Q.** How did the EC50 turn out when `CC(=O)C(C(C)=O)c1c(Cl)c(O)c(O)c2c(C(=O)c3ccccc3)coc12` was run?
**A.** The EC50 was 5.38 µM.

**Q.** How did the EC50 turn out when `CC(C)(C)OC(=O)N[C@@H](Cc1ccccc1)c1nnc(S(=O)(=O)Cc2cccc(F)c2)o1` was run?
**A.** Its EC50 is 14.3 µM.

**Q.** How did the EC50 turn out when `COc1cc(NC(=O)Nc2cccc(Cl)c2)c(OC)cc1NC(=O)CN1CCCCC1` was run?
**A.** Its EC50 is 5.49 µM.

**Q.** Which EC50 does the source give for `CCOc1cc(N2CCOCC2)c(OCC)cc1NC(=O)COc1cccc2cccnc12` here?
**A.** The EC50 was 14.9 µM.

**Q.** How did the EC50 turn out when `O=C1C2=C(NC(=S)NC2c2ccc(Cl)cc2)NC(c2ccc(Cl)cc2)N1c1ccc(Cl)cc1` (configuration not stated) was run?
**A.** The EC50 was 5.96 µM.

**Q.** How did the EC50 turn out when `Cc1ccc(N=Nc2c(C)[nH][nH]c2=O)c(C)c1` was run?
**A.** Its EC50 is 7.59 µM.

**Q.** `Nc1c(S(=O)(=O)c2ccccc2)c2nc3ccccc3nc2n1/N=C/c1cccc(O)c1` was tested. Which EC50 did it give?
**A.** Its EC50 is 6.06 µM.

**Q.** Which EC50 does the source give for `CC1CC(C)CN(S(=O)(=O)c2ccc(C(=O)Nc3nnc(-c4cccs4)o3)cc2)C1` (configuration not stated) here?
**A.** The EC50 was 3.04 µM.

**Q.** For `CCOC(=O)c1c(OCC)[nH]c2c1cc(O)c1ccccc12`, which EC50 is on record?
**A.** The EC50 was 17.4 µM.

**Q.** With `CC(=O)Oc1ccc(N(C(C)=O)S(=O)(=O)c2cccs2)c2ccccc12` as the compound, how does the EC50 read?
**A.** The EC50 was 9 µM.

**Q.** For `COC(=O)C(CC(=O)c1ccc(Br)cc1)n1ccnc1` (configuration not stated), which EC50 is on record?
**A.** Its EC50 is 9.3 µM.

**Q.** For `CN(C)c1ccc(/C=C(\C#N)C(=O)Nc2nc3c(s2)CCN(Cc2ccccc2)C3)cc1`, which EC50 is on record?
**A.** The EC50 was 3.88 µM.

**Q.** With `COc1cc2nc(N3CCN(C(=O)c4ccco4)CC3)nc(N)c2cc1OC` as the compound, how does the EC50 read?
**A.** The EC50 was 11.2 µM.

**Q.** How did the EC50 turn out when `Cc1cc(=O)[nH]c2ccc(Cl)cc12` was run?
**A.** The EC50 was > 10 µM (inactive).

**Q.** For `COc1ccc(Cl)c(N2CCN(CCCNC(=O)Nc3ccc(C)cc3)CC2)c1`, which EC50 is on record?
**A.** The EC50 was 12.3 µM.

**Q.** How did the EC50 turn out when `COc1ccc(-n2nc(C(=O)NCc3ccco3)c3c4ccccc4n(C)c3c2=O)cc1Cl` was run?
**A.** Its EC50 is 19.7 µM.
